The source of these data is PubChem BioAssay.

The source made the active and inactive calls.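 Rule for the calls, unless noted: active = inhibition of the reporter signal at or above 50%; inactive = inhibition below 50%.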

Assay [1] in a line: inhibitors of TNFa-induced NFkB p65 translocation, primary screen, imaging, HUVEC, MLSMR starter and 10KST1 sets (AID 438;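 active = inhibition above 20% together with a positive visual image hit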;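 note: compound added about 3h40 before a 20 min TNFalpha stimulation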;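 for inhibition: signal is the nuclear over cytoplasmic p65 intensity ratio per well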). The note with it: HUVEC TNFa-induced p65 nuclear translocation; cell count: measured here: nuclei count (cytotoxicity indicator), at 2.08 µM; inhibition: at 2 µM, stronger effect = higher value, 0% TNFa-plus-vehicle, 100% no-TNFa wells.
Assay [2] can be described thus: inhibitors of mutant huntingtin aggregation, primary screen, imaging, exon1htt(103Q)mCFP cells, high-content imaging (AID 483;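 active = visual image review flags a hit and inhibition of aggregation exceeds 20%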;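 note: compound exposure lasted 3 days before fixation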;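 for nuclei count: percent of the per-plate median nuclei count of sample wells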). The settings on record: exon1htt(103Q)mCFP cell line, aggregate imaging, at 2 µM; inhibition of aggregation: stronger effect = higher value; nuclei count: measured here: cell count, toxicity.
Assay [3] is described as follows: inhibitors of E-selectin induction by TNFa, primary screen, imaging, HUVEC, immunofluorescence, MLSMR starter and 10KST1 sets (AID 487;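 active = visually confirmed hit in the image check and inhibition above 20%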;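 for inhibition: signal is fraction of cell area covered by stained E-selectin grains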;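 for nuclei count: 100% = median nuclei count of all wells on the same plate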). The note with it: HUVEC TNFalpha-induced E-selectin immunofluorescence imaging, at 2 µM; inhibition: stronger effect = higher value; nuclei count: measured here: cell number, toxicity.
Assay [4] has as its target Voltage-gated potassium channel subunit beta-2 (Rattus norvegicus) (UniProt P62483). The experiment in a line: KvBeta enzyme negative modulators, primary screen, biochemical, NADPH fluorescence (AID 622;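 active = fluorescence slope higher than the sample average by over 3 SD, cut at about -0.22 in these data, passing the limit was not always enough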;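 note: slope of raw intensity against log time taken from 70 to 1610 s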). The note with it: recombinant KvBeta, 4-cyanobenzaldehyde reduction, at 10 µM, stronger effect = higher value.
The target is the same in assay [5]. Briefly: KvBeta positive modulators, primary screen, biochemical, NADPH fluorescence (AID 623;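 active = NADPH fluorescence slope more negative than the mean of all samples by about 3 SD, 99.7% confidence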;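 note: fluorescence intensity change per second fitted from 20 to 320 s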). The settings on record: Recombinant KvBeta, NADPH fluorescence decrease slope, 10 min; at 10 µM; stronger effect = lower value.
Assay [6] deals with Muscarinic acetylcholine receptor M4 (Homo sapiens) (UniProt P08173). Briefly: compounds altering M4/GIRK thallium flux, either direction, primary screen, M4 allosteric agonist project, cell-based, HEK293 M4/GIRK, BTC-AM (AID 625;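 active = fluorescence slope after compound addition differing from the mean of all tested samples at 99.7% confidence, mostly higher but some lower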;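 note: thallium influx through GIRK channels coupled to M4 in HEK293 cells with BTC-AM dye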). The settings on record: at 10 µM, actives lie on both sides. The gist of the method: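 Material: M4/GIRK1/GIRK2 stable HEK293 cell line. Medium: pH 7.3 thallium assay buffer. Dosing: single compound concentration, 10 µM final. Schedule: 1 h dye loading, 2 min kinetic read. Measured by: kinetic fluorescence with BTC-AM dye. Read-out: post-addition slope, 15–24 s, of baseline-normalized fluorescence. Benchmarks: carbachol and DMSO controls.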
Sequence of Muscarinic acetylcholine receptor M4 (Homo sapiens) (P08173 whole entry, looked up): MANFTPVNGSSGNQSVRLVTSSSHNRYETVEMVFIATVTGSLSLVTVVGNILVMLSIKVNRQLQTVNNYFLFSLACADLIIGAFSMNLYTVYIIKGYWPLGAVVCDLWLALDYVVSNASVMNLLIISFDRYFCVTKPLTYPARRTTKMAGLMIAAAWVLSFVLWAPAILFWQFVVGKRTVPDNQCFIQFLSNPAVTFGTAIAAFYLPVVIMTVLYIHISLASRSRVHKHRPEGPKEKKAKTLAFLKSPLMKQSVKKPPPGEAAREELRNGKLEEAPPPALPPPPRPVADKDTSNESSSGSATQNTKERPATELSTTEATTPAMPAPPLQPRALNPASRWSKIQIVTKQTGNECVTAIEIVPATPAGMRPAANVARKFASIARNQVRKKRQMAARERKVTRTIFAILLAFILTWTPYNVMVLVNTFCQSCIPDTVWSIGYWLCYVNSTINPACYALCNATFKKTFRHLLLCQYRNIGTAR

Assay [7] in a line: inhibitors of Sendai virus-induced IRF3 signaling, primary screen, TLR/RLR signaling modifier project, cell-based, Sendai virus stimulus, luciferase, 10K MLSCN set (AID 602276;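 active = inhibition at or above 50% at 10 µM; inactive = inhibition below 50%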;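 note: firefly luciferase from ISG56 promoter only with Renilla not read in this screen; 0% = Sendai virus plus DMSO and 100% = medium plus DMSO without virus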). The note with it: HEK293 RL24 IRF3 luciferase reporter, at 10 µM, stronger effect = higher value. (A reporter such as luciferase makes a cellular process visible.)
Assay [8] can be described thus: inhibitors of poly I:C-induced TLR3 signaling, primary screen, cell-based, poly I:C stimulus, luciferase, 10K MLSCN set (AID 602277). The note with it: HEK293-TLR3 RL24 IRF3 luciferase reporter, at 10 µM, stronger effect = higher value.

Sequence of Voltage-gated potassium channel subunit beta-2 (Rattus norvegicus) (P62483 whole entry, looked up): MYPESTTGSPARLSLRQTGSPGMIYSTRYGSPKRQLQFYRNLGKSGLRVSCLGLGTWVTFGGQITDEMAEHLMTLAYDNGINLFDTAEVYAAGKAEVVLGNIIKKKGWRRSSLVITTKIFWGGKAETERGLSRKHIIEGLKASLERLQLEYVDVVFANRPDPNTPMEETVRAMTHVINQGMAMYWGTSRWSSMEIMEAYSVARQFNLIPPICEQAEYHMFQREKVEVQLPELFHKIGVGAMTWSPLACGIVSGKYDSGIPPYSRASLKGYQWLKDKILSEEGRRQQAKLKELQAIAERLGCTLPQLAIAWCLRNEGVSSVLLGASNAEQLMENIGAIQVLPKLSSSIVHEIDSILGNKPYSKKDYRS

For the molecule `CCCCCn1c(=O)[nH]c2cc(C(=O)NCCCN3CCCCC3)ccc2c1=O`, the cell count in assay [1] stood at 255. Besides, the inhibition (as a rule, the change of the read-out against control, counted positive when it falls) was -2.1% (inactive) in assay [1], -32.3% (inactive) in assay [3], 7.49% (inactive) in assay [7] and 6.91% (inactive) in assay [8]. Besides, the inhibition of aggregation in assay [2] is -0.1% (inactive). Further, the nuclei count worked out at 77.4% in assay [2] and 109% in assay [3]. Moreover, the results for the fluorescence slope in assay [4] and in assay [6] were -0.298 (inactive) and 0.00603 (inactive), respectively. The NADPH fluorescence slope in assay [5] was -5.4e-05 (inactive).
Turning to `O=c1c[n+]([O-])c2ccccc2n1OCc1ccccn1`, in assay [1], the cell count came to 649. Moreover, the inhibition in assay [1] is -0.8% (inactive); in assay [3], -73% (inactive); in assay [7] it was -4.06% (inactive); in assay [8], -7.39% (inactive). For the same molecule, in assay [2], the inhibition of aggregation is -17.9% (inactive). Also, the nuclei count worked out at 103% in assay [2] and 106% in assay [3]. Besides, the fluorescence slope in assay [4] was -0.464 (inactive); in assay [6], 0.00798 (inactive). For the same molecule, in assay [5], the NADPH fluorescence slope was 2.5e-05 (inactive).
With `CCOC(=O)N1CCC(NC(=O)c2ccc(OC)c(CN3CC(=O)N4CCCC4C3=O)c2)CC1` (centres undefined), the cell count in assay [1] came out at 532. Further, the inhibition was -18.9% (inactive) in assay [1], -71.7% (inactive) in assay [3], 13.2% (inactive) in assay [7] and 24.9% (inactive) in assay [8]. In addition, the inhibition of aggregation in assay [2] is 2.9% (inactive). Further, the nuclei count in assay [2] amounted to 98%; in assay [3], 94.9%. Moreover, the figures for the fluorescence slope in assay [4] and in assay [6] were -0.447 (inactive) and 0.00582 (inactive), respectively. In addition, the NADPH fluorescence slope in assay [5] was -4.9e-05 (inactive).
With `COC(=O)c1cn(-c2ccccc2)nc1C(=O)OC`, in assay [1], the cell count worked out at 232. The inhibition was 5.8% (inactive) in assay [1], 24% (inactive) in assay [3], 4.01% (inactive) in assay [7] and 1.15% (inactive) in assay [8]. The inhibition of aggregation in assay [2] is -0.8% (inactive). Further, the nuclei count in assay [2] came to 92.6%; in assay [3], 77.4%. Also, the results for the fluorescence slope in assay [4] and in assay [6] were -0.441 (inactive) and 0.00607 (inactive), respectively. Moreover, the NADPH fluorescence slope in assay [5] was -7.4e-05 (inactive).
Take `CCSc1nc(C)nc2c1oc1ccccc12`: the cell count in assay [1] was found to be 407. The inhibition in assay [1] is 1.9% (inactive); in assay [3], -45.2% (inactive); in assay [7], -4.86% (inactive); in assay [8] it was -3.79% (inactive). In addition, the inhibition of aggregation in assay [2] is 2.4% (inactive). Moreover, the nuclei count in assay [2] was 96.3%; in assay [3] it was 106%. For the same molecule, the fluorescence slope in assay [4] was -0.423 (inactive); in assay [6], 0.00861 (inactive). For the same molecule, the NADPH fluorescence slope in assay [5] was -7.5e-05 (inactive).
In the case of `O=C(c1ccco1)N1CCN(C(=O)c2ccc(Cn3cc(Br)cn3)o2)CC1`, in assay [1], the cell count is 371. Moreover, the inhibition is 2.6% (inactive) in assay [1], -21.6% (inactive) in assay [3], 13.3% (inactive) in assay [7] and 12.9% (inactive) in assay [8]. Also, the inhibition of aggregation in assay [2] was 9.6% (inactive). The values for the nuclei count in assay [2] and in assay [3] were 102% and 105%, respectively. In addition, the fluorescence slope is -0.456 (inactive) in assay [4] and 0.00591 (inactive) in assay [6]. The NADPH fluorescence slope in assay [5] is -4.2e-05 (inactive).
With `O=C(CSc1nc2ccccc2o1)N1CCN(c2ccc(Cl)cc2)CC1`, in assay [1], the cell count turned out to be 301. Moreover, the inhibition in assay [1] is -0.5% (inactive); in assay [3] it was -47% (inactive); in assay [7], 16.8% (inactive); in assay [8] it was 7.29% (inactive). The inhibition of aggregation in assay [2] was -13.9% (inactive). Also, the figures for the nuclei count in assay [2] and in assay [3] were 117% and 124%, respectively. Moreover, the fluorescence slope is -0.576 (inactive) in assay [4] and 0.00749 (inactive) in assay [6]. Moreover, the NADPH fluorescence slope in assay [5] is -3.9e-05 (inactive).
For the molecule `CC(=O)N1CCc2cc(S(=O)(=O)NC(C(=O)NCc3ccccc3)C(C)C)ccc21` (centres undefined), in assay [1], the cell count stood at 579. Further, the inhibition is -3.8% (inactive) in assay [1], 22.1% (inactive) in assay [3], 10.6% (inactive) in assay [7] and 15.4% (inactive) in assay [8]. In addition, the inhibition of aggregation in assay [2] is 23.8% (inactive). Also, the nuclei count is 110% in assay [2] and 94.8% in assay [3]. The results for the fluorescence slope in assay [4] and in assay [6] were -0.587 (inactive) and 0.00584 (inactive), respectively. Besides, the NADPH fluorescence slope in assay [5] was -1.2e-05 (inactive).
For the molecule `COc1cccc(OC)c1C(=O)N1CCOCC1`, the cell count in assay [1] came to 505. Also, the inhibition is -7.7% (inactive) in assay [1], -105% (inactive) in assay [3], 17.5% (inactive) in assay [7] and 25.3% (inactive) in assay [8]. Also, the inhibition of aggregation in assay [2] is 7.2% (inactive). For the same molecule, the nuclei count in assay [2] turned out to be 103%; in assay [3], 126%. In addition, the fluorescence slope is -0.536 (inactive) in assay [4] and 0.00602 (inactive) in assay [6]. For the same molecule, the NADPH fluorescence slope in assay [5] is -3.1e-05 (inactive).
As to `COCC(=O)N(Cc1nc2ccccc2c(=O)[nH]1)Cc1cccs1`, the cell count in assay [1] was determined as 608. Further, the inhibition was -5.4% (inactive) in assay [1], -64.2% (inactive) in assay [3], 20.3% (inactive) in assay [7] and 22.3% (inactive) in assay [8]. Moreover, the inhibition of aggregation in assay [2] is -6.1% (inactive). Further, the nuclei count was determined as 105% in assay [2] and 114% in assay [3]. The fluorescence slope in assay [4] is -0.557 (inactive); in assay [6], 0.00566 (inactive). Moreover, the NADPH fluorescence slope in assay [5] is -3e-05 (inactive).
With `COC(=O)Cc1c(C)nc2nc(-c3ccco3)[nH]n2c1=O`, the cell count in assay [1] came to 409. The inhibition in assay [1] is 1.2% (inactive); in assay [3], -28.5% (inactive); in assay [7] it was 9.5% (inactive); in assay [8], 19.1% (inactive). Also, in assay [2], the inhibition of aggregation was 5.5% (inactive). In addition, the nuclei count in assay [2] came to 93.6%; in assay [3], 105%. The fluorescence slope in assay [4] is -0.467 (inactive); in assay [6], 0.00635 (inactive). In addition, in assay [5], the NADPH fluorescence slope was -4e-05 (inactive).
For `NC(=O)C1(N2CCCCC2)CCN(Cc2ccccc2Cl)CC1`, the cell count in assay [1] amounted to 438. In addition, the inhibition in assay [1] was 0.3% (inactive); in assay [3] it was 3.4% (inactive); in assay [7], 12.3% (inactive); in assay [8] it was 19.9% (inactive). The inhibition of aggregation in assay [2] was -1% (inactive). The nuclei count came to 98% in assay [2] and 103% in assay [3]. The fluorescence slope in assay [4] is -0.233 (inactive); in assay [6], 0.0052 (inactive). Also, the NADPH fluorescence slope in assay [5] was -2.8e-05 (inactive).
Take `CCn1c(SCC(N)=O)nc2c1c(=O)n(C)c(=O)n2C`: in assay [1], the cell count was found to be 226. For the same molecule, the inhibition in assay [1] was 4.9% (inactive); in assay [3], -57.2% (inactive); in assay [7], 17.5% (inactive); in assay [8], 21.1% (inactive). In addition, the inhibition of aggregation in assay [2] was 20.7% (inactive). Also, the nuclei count was found to be 80.1% in assay [2] and 152% in assay [3]. Also, the fluorescence slope in assay [4] was -0.422 (inactive); in assay [6] it was 0.00578 (inactive). Also, the NADPH fluorescence slope in assay [5] is 2.5e-05 (inactive).
For `COC(=O)c1cc(O)c(OCc2ccccc2)c(O)c1`, the cell count in assay [1] is 775. The inhibition was -2.2% (inactive) in assay [1], -8.4% (inactive) in assay [3], -22% (inactive) in assay [7] and -58.4% (inactive) in assay [8]. The inhibition of aggregation in assay [2] is 20.1% (inactive). The nuclei count in assay [2] and in assay [3] was 112% in each case. The fluorescence slope in assay [4] was -0.552 (inactive); in assay [6], 0.00449 (inactive). Further, in assay [5], the NADPH fluorescence slope was 4.3e-05 (inactive).
